ChEMBL document CHEMBL1149660, “Identification and characterization of novel sodium/potassium-ATPase inhibitors by virtual screening of a compound database” (Bioorg Med Chem, 2007)
Active and inactive are the calls of the source. The rule behind the calls is not given here.

Experiments:
Sus scrofa [1] = organism: Sus scrofa; assay: Inhibition of Na/K-ATPase in porcine cerebral cortex relative to ouabain; type: tissue-based
How it was run: (§1)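 Coupled pyruvate kinase/lactate dehydrogenase assay using lyophilized porcine cerebral cortex Na/K-ATPase. The enzyme was preincubated at 37 °C for at least 30 min (or overnight at room temperature first, in some cases) with 10–14 inhibitor concentrations. Reactions were started with 5 mM ATP. NADH oxidation was followed at 340 nm for 5 min. IC50 came from the inhibition curves; relative potency is the IC50 divided by ouabain's IC50.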

[2] = (§2) Inhibition of Na/K-ATPase in porcine cerebral cortex; type: tissue-based, Sus scrofa; how it was run: as §1
Sus scrofa [3] = organism: Sus scrofa; assay: as §2; type: tissue-based; how it was run: as §1

SMILES	Activity (Sus scrofa [1])	IC50 [2] [µM]	Activity (Sus scrofa [3])
CC1OC(O[C@H]2CC[C@]3(/C=N/CCc4ccc(O)cc4)[C@H]4CC[C@]5(C)[C@@H](C6=CC(=O)OC6)CC[C@]5(O)[C@@H]4CC[C@]3(O)C2)CC(O)C1O (some centres not stated)	4.92	2.64	
C[C@]12CC[C@H]3[C@@H](CC[C@]4(O)C[C@@H](O)CC[C@]34/C=N/Nc3ccccc3)[C@@]1(O)CC[C@@H]2C1=CC(=O)OC1	7.89	4.23	
C[C@]12CC[C@@H](O)C[C@@H]1[C@@H](O)C[C@H]1[C@H]2CC[C@]2(C)[C@@H]([C@@]3(C)CO3)CC[C@]12C			inactive
C[C@@H]1C[C@@H]2O[C@]3(C[C@@]4(C)[C@@H]5[C@@H](O)C[C@H]6C(C)(C)[C@@H](O[C@H]7OC[C@H](O)[C@@H](O)[C@@H]7O)CC[C@@]67C[C@@]57CC[C@]4(C)[C@@H]13)O[C@@H]2C(C)(C)O			inactive
C[C@H]1O[C@@H](O[C@H]2CC[C@]3(C=O)[C@H]4CC[C@]5(C)[C@@H](C6=CC(=O)OC6)CC[C@]5(O)[C@@H]4CC[C@]3(O)C2)C[C@H]2OC(C)(C)O[C@@H]12	0.031	0.0146	
C[C@H]1CCC([C@@H](C)[C@H]2CC[C@@H]3[C@@H]2CC[C@H]2[C@H]3CC(=O)[C@H]3C[C@@H](O)CC[C@@]32C)=NC1	305	143	
CO[C@H]1[C@H](O)[C@H](O[C@H]2CC[C@@]3(C=O)[C@@H](CC[C@@H]4[C@H]3CC[C@]3(C)[C@@H](c5ccc(=O)oc5)CC[C@]43O)C2)O[C@@H](C)[C@@H]1O	0.118	0.0556	
C[C@H]1O[C@@H](O[C@H]2CC[C@]3(C=O)[C@H]4CC[C@]5(C)[C@@H](C6=COC(=O)C6)CC[C@]5(O)[C@@H]4CC[C@]3(O)C2)C[C@@H]2OC3(CCCCC3)O[C@@H]21	0.872	0.409	
CC(=O)OCC(=O)[C@@]1(OC(C)=O)CC[C@H]2[C@@H]3CC[C@H]4C[C@H](OC(C)=O)CC[C@]4(C)[C@H]3CC[C@@]21C			inactive
C[C@]12CC[C@H]3[C@@H](CC[C@]4(O)C[C@@H](O)CC[C@]34/C=N/C34CC5CC(CC(C5)C3)C4)[C@@]1(O)CC[C@@H]2C1=CC(=O)OC1	0.668	0.313	
CC(C)(O)[C@H]1CC[C@@](C)([C@H]2[C@@H](O)C[C@@]3(C)[C@@H]4C[C@H](O)C5C(C)(C)[C@@H](O[C@@H]6O[C@H](CO)[C@@H](O)[C@H](O)[C@H]6O)CC[C@@]56C[C@@]46CC[C@]23C)O1 (some centres not stated)			inactive
C[C@]12CC[C@H]3[C@@H](CC[C@]4(O)C[C@@H](OC(=O)c5cccnc5)CC[C@]34C=O)[C@@]1(O)CC[C@@H]2C1=CC(=O)OC1	0.944	0.443	
C[C@H]1O[C@@H](O[C@H]2CC[C@]3(C=O)[C@H]4CC[C@]5(C)[C@@H](C6=CC(=O)OC6)CC[C@]5(O)[C@@H]4CC[C@]3(O)C2)C[C@H](O)[C@@H]1O[C@@H]1OC[C@@H](O)[C@H](O)[C@H]1O	0.341	0.16	
